Laboratory results reported in ChEMBL document CHEMBL2176974, “A bactericidal guanidinomethyl biaryl that alters the dynamics of bacterial FtsZ polymerization” (J Med Chem, 2012).
Converted amounts (≈) assume the structure as drawn. The source made the active and inactive calls. The calls are words filed in the database; no cut-off is given here.

Columns and labels:
Staphylococcus aureus [1] = assay: Antimicrobial activity against methicillin-resistant Staphylococcus aureus Mu3 incubated for 24 hrs by broth microdilution method; assay type: functional; conditions: Mu3, 24 h
Staphylococcus aureus [2] = assay: Antimicrobial effect against methicillin-sensitive Staphylococcus aureus 8325-4 assessed as changes in MIC measured after 12 incubation cycles by stepwise broth microdilution method relative to initial compound MIC; assay type: functional, organism-based
Outline: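 Stepwise resistance selection. S. aureus 8325-4 at 10⁵ CFU/mL was inoculated into 2-fold increasing compound concentrations and incubated 24 h at 37 °C. Aliquots from the well with the highest concentration still showing growth (2-fold below MIC) seeded a new serial 2-fold dilution plate. This was repeated for multiple cycles, with MIC determined each cycle.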

[3] = target: T1, Cell division protein FtsZ (Escherichia coli K-12) (UniProt P0A9A6); assay: Stimulation of Escherichia coli FtsZ self-polymerization by microtiter plate-based light scattering assay
T1 sequence (whole entry): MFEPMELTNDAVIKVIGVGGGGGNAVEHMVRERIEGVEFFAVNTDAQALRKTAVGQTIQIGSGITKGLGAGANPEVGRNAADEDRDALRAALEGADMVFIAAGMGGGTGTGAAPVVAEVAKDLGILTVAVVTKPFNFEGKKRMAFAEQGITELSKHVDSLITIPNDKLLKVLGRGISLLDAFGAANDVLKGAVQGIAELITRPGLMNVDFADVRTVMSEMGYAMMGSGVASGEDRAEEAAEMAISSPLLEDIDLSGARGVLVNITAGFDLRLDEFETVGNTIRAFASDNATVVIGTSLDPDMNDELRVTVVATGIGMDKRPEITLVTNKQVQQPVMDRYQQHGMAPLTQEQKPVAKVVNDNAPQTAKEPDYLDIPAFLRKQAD

[4] = Selectivity index, ratio of Kd for Enterococcus faecalis FtsZ to Kd for Escherichia coli FtsZ
Outline: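 Buffer was 50 mM Tris·HCl pH 7.4, 50 mM KCl, 2 mM magnesium acetate. Kd came from nonlinear least-squares fits, and the index is the ratio of the two Kd values.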

Staphylococcus aureus [5] = assay: Antimicrobial effect against 3x10^9 CFU/ml methicillin-sensitive Staphylococcus aureus 8325-4 at 4 to 32 times MIC assessed as incidence of colonies growth measured after 24 incubation by large inoculation approach based drug resistance detection method; assay type: functional, organism-based
Outline: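 Inoculum count checked on nonselective plates. Incubated at 37 °C and examined after 24 h and daily thereafter. Mutation frequency = colonies on selective plates / total bacteria plated.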

Staphylococcus aureus [6] = assay: Bactericidal activity against methicillin-sensitive Staphylococcus aureus 8325-4 at 8 times MIC measured 2 hrs post dose for 24 hrs assessed as log reduction in bacterial CFU by time kill study; assay type: functional
Outline: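 Exponentially growing S. aureus 8325-4 was diluted in CAMH broth to 10⁵–10⁶ CFU/mL. […] Samples taken at 2, 4 and 6 h were pelleted or diluted, then plated on TSA. Colonies were counted after 24 h at 37 °C. Points are the mean of two independent measurements.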

Staphylococcus aureus [7] = assay: microbe, parasite or virus in culture; assay type: functional; conditions: ATCC 33591, 24 h
Klebsiella pneumoniae = assay: Antimicrobial activity against Klebsiella pneumoniae ATCC 13883 incubated for 24 hrs by broth microdilution method; assay type: functional; conditions: ATCC 13883, 24 h
Outline: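 CLSI broth microdilution. Log-phase bacteria at 10⁵ CFU/mL were added to 2-fold serial dilutions (64 to 0.016 μg/mL) in cation-adjusted Mueller-Hinton broth. Plates were incubated aerobically for 24 h at 37 °C and growth was read as OD600. MIC is the lowest concentration giving 90% growth inhibition.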

[8] = Binding affinity to Enterococcus faecalis FtsZ at 25 degC by fluorescence anisotropy assay; conditions: read-out: Kd
[9] = target: Cell division protein FtsZ (Staphylococcus aureus, UniProt P0A031, G196A); assay: Binding affinity to Staphylococcus aureus FtsZ G196A mutant expressed in Escherichia coli BL21 (DE3) at 25 degC by fluorescence anisotropy assay
[10] = target: T2, Cell division protein FtsZ (Staphylococcus aureus) (UniProt P0A031); assay: Stimulation of Staphylococcus aureus FtsZ self-polymerization by microtiter plate-based light scattering assay
T2 sequence (whole entry): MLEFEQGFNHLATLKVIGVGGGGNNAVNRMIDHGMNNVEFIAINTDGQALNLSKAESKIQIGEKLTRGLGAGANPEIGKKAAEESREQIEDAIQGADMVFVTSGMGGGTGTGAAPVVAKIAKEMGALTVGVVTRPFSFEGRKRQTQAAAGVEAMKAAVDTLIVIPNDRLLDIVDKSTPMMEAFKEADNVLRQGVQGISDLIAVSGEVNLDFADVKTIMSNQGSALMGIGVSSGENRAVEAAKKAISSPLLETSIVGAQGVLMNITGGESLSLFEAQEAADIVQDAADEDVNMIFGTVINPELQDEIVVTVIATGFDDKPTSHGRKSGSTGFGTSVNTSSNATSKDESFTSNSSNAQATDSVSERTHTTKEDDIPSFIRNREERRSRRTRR

Staphylococcus aureus [11] = assay: Potency index, ratio of vancomycin to compound bactericidal effect in methicillin-sensitive Staphylococcus aureus 8325-4 at 8 times MIC by time kill study; assay type: functional
Enterococcus faecalis = assay: microbe, parasite or virus in culture; assay type: functional; conditions: ATCC 51575, 24 h
[12] = target: T3, Cell division protein FtsZ (Staphylococcus aureus, UniProt P0A031); assay: Binding affinity to Staphylococcus aureus FtsZ expressed in Escherichia coli BL21 (DE3) at 25 degC by fluorescence anisotropy assay; conditions: read-out: Kd
T3 sequence (P0A031 whole entry): T2 sequence (whole entry)
Outline: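 Intrinsic compound fluorescence anisotropy. Compound at 5 μM was titrated with 0–25 μM FtsZ in 50 mM Tris·HCl pH 7.4, 50 mM KCl, 2 mM magnesium acetate. Samples were incubated 5 min at 25 °C, excited at 245 nm with emission at 318 nm, and G-corrected. Runs were in triplicate and averaged. Kd was obtained by nonlinear least-squares fit. SaFtsZ was expressed in E. coli BL21(DE3) and purified by ammonium sulfate, MonoQ and Superdex-200.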

[13] = target: Cell division protein FtsZ (Staphylococcus aureus, UniProt P0A031, I228R); assay: Binding affinity to Staphylococcus aureus FtsZ I228R mutant expressed in Escherichia coli BL21 (DE3) at 25 degC by fluorescence anisotropy assay
Outline: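 Purified SaFtsZ mutant protein (0–25 μM) mixed with 5 μM compound in 50 mM Tris·HCl pH 7.4, 50 mM KCl, 2 mM magnesium acetate. After 5 min at 25 °C, steady-state fluorescence anisotropy read at excitation 245 / emission 318 nm, G-factor corrected, triplicate. Kd from nonlinear least-squares fit.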

Question: Which results are given for `CC(C)(C)c1ccc(-c2cccc(CNC(=N)N)c2)cc1`?
Answer: MIC (Staphylococcus aureus [1]): 1 µg/mL (≈ 3.55 µM); Activity (Staphylococcus aureus [2]): Active; Activity [3]: Dose-dependent effect; Ratio [4]: 6; Activity (Staphylococcus aureus [5]): Active; FC (Staphylococcus aureus [6]): 3; MIC (Staphylococcus aureus [7]): 1 µg/mL (≈ 3.55 µM); MIC (Klebsiella pneumoniae): 32 µg/mL (≈ 114 µM); Kd [8]: 21.8 µM; Kd [9]: 5 µM; Activity [10]: Dose-dependent effect; Ratio (Staphylococcus aureus [11]): 100; MIC (Enterococcus faecalis): 4 µg/mL (≈ 14.2 µM); Kd [12]: 3.5 µM; Kd [13]: 32.9 µM
